Data published in ChEMBL document CHEMBL4390648, “Chemical synthesis, crystal structure, versatile evaluation of their biological activities and molecular simulations of novel pyrithiobac derivatives” (Eur J Med Chem, 2019).
≈ marks a conversion by molar mass, not a printed value. Calls of active or inactive are those of the source. The rule behind the calls is not given here.

Assays:
[1] = Cytotoxicity against HEK293T cells assessed as reduction in cell growth incubated for 48 hrs by MTT assay; type: cell-based, HEK-293T; settings: human
How it was run: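 293T cells in logarithmic phase seeded at 12000 cells/well overnight, then exposed to a range of compound concentrations for 48 h. MTT added for a further 4 h, formazan dissolved in DMSO, and OD570 read. CC50 is the concentration reducing viability by 50%.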

Sclerotinia sclerotiorum = assay: Antifungal activity against Sclerotinia sclerotiorum assessed as reduction in growth at 50 mg/l by mycelium growth rate method relative to control; type: functional
How it was run: (§1)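 Mycelium growth rate method against S. sclerotiorum, P. capsici, P. piricola, R. cerealis, W. anthracnose and R. bakanae. Each compound tested at 50 mg/L, with chlorothalonil and PTB as controls. Relative inhibitory ratio (%) calculated from mycelial growth.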

Candida albicans [2] = assay: Antifungal activity against Candida albicans SC5314 grown in RPMI 1640 medium incubated for 24 hrs by microdilution method; type: functional; settings: SC5314, 24 h
How it was run: (§2)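 C. albicans standard strain SC5314 and clinical isolates g5 and 17# tested by broth microdilution in YNB or RPMI 1640 medium. Plates incubated at 35 °C for up to 72 h, with visual readings taken at 24 h. MIC taken as the lowest concentration preventing visible growth.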

Candida albicans [3] = assay: Antifungal activity against Candida albicans isolate 17 grown in RPMI 1640 medium incubated for 24 hrs by microdilution method; type: functional; settings: isolate 17, 24 h; how it was run: as §2
[4] = tested on: Brassica rapa subsp. oleifera; assay: Herbicidal activity against Brassica campestris L assessed as inhibition of rape root growth at 100 mg/l root growth incubated for 48 hrs relative to control; type: functional
How it was run: (§3)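 Rape seeds soaked in distilled water for 4 h, then placed on filter paper wetted with inhibitor solution, 15 seeds per 6-cm dish. Germinated in the dark at 28 °C for 48 h. Mean length of 10 roots per plate measured.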

Fusarium fujikuroi = assay: Antifungal activity against Gibberella fujikuroi assessed as reduction in growth at 50 mg/l by mycelium growth rate method relative to control; type: functional; how it was run: as §1
Tobacco mosaic virus [5] = assay: Antiviral activity against Tobacco mosaic virus inoculated in Nicotiana tabacum leaves assessed as passivation by measuring local lesion numbers at 500 mg/l pre-incubated with virus for 30 mins followed by inoculation and measured up to 4 days; type: functional
How it was run: (§4)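 Passivation assay: TMV mixed with an equal volume of compound solution for 30 min, then rubbed onto the left half of N. tabacum L. leaves. The right half received virus mixed with solvent as control. Local lesions counted 3–4 days after inoculation. Compounds tested at 500 or 100 mg/L.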

Mythimna separata [6] = assay: Insecticidal activity against Mythimna separata assessed as larval mortality at 600 mg/l by leaf-dip method; type: functional
Candida albicans [7] = assay: Antifungal activity against Candida albicans isolate 17 grown in YNB medium incubated for 24 hrs by microdilution method; type: functional; settings: isolate 17, 24 h; how it was run: as §2
Candida albicans [8] = assay: Antifungal activity against Candida albicans isolate g5 grown in RPMI 1640 medium incubated for 24 hrs by microdilution method; type: functional; settings: isolate g5, 24 h; how it was run: as §2
Tobacco mosaic virus [9] = assay: Antiviral activity against Tobacco mosaic virus inoculated in Nicotiana tabacum leaves assessed as passivation by measuring local lesion numbers at 100 mg/l pre-incubated with virus for 30 mins followed by inoculation and measured up to 4 days; type: functional; how it was run: as §4
Colletotrichum = assay: Antifungal activity against Colletotrichum (W. anthracnose) assessed as reduction in growth at 50 mg/l by mycelium growth rate method relative to control; type: functional; how it was run: as §1
Arabidopsis thaliana [10] = assay: Inhibition of Arabidopsis thaliana AHAS catalytic subunit using pyruvate as substrate at 10 uM measured after 30 mins by colorimetric method relative to control
How it was run: (§5)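 Colorimetric assay in 50 mM potassium phosphate pH 7.0 with 50 mM pyruvate, 1 mM thiamine diphosphate, 10 mM MgCl2 and 10 μM FAD. Incubated 30 min at 37 °C for plant AHAS and 30 °C for fungal AHAS. Acetolactate formed was then quantified.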

Candida albicans [11] = assay: Inhibition of Candida albicans AHAS catalytic subunit at 100 uM using pyruvate as substrate measured after 30 mins by colorimetric method relative to control; how it was run: as §5
Ceratobasidium cereale = assay: Antifungal activity against Rhizoctonia cerealis assessed as reduction in growth at 50 mg/l by mycelium growth rate method relative to control; type: functional; how it was run: as §1
[12] = Inhibition of SARS coronavirus M protease using AVLQSGFRKK as substrate by FRET assay; set-up: species or system Severe acute respiratory syndrome-related coronavirus
How it was run: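 Purified SARS-CoV Mpro assayed by FRET. Protein, compound and substrate were preheated at 37 °C and oscillated. Fluorescence (ex 320/em 405 nm) was read every 5 s for 200 reads. IC50 from V0/V = 1+[I]/IC50.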

[13] = tested on: Brassica rapa subsp. oleifera; assay: Herbicidal activity against Brassica campestris L assessed as inhibition of rape root growth at 10 mg/l root growth incubated for 48 hrs relative to control; type: functional; how it was run: as §3
Candida albicans [14] = assay: Antifungal activity against Candida albicans isolate g5 grown in YNB medium incubated for 24 hrs by microdilution method; type: functional; settings: isolate g5, 24 h; how it was run: as §2
Phytophthora capsici = assay: Antifungal activity against Phytophthora capsici assessed as reduction in growth at 50 mg/l by mycelium growth rate method relative to control; type: functional; how it was run: as §1
Candida albicans [15] = assay: Inhibition of Candida albicans AHAS catalytic subunit at 10 uM using pyruvate as substrate measured after 30 mins by colorimetric method relative to control; how it was run: as §5
[16] = tested on: Severe acute respiratory syndrome-related coronavirus; assay: Inhibition of SARS coronavirus M protease using AVLQSGFRKK as substrate at 20 uM by FRET assay relative to control
How it was run: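 Purified SARS-CoV Mpro assayed by FRET. Protein, compound and substrate were preheated at 37 °C and oscillated. Fluorescence (ex 320/em 405 nm) was read every 5 s for 200 reads.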

[17] = tested on: Botryosphaeria berengeriana; assay: Antifungal activity against Physalospora pyricola assessed as reduction in growth at 50 mg/l by mycelium growth rate method relative to control; type: functional; how it was run: as §1
Arabidopsis thaliana [18] = assay: Inhibition of Arabidopsis thaliana AHAS catalytic subunit using pyruvate as substrate at 100 uM measured after 30 mins by colorimetric method relative to control; how it was run: as §5
Candida albicans [19] = assay: Antifungal activity against Candida albicans SC5314 grown in YNB medium incubated for 24 hrs by microdilution method; type: functional; settings: SC5314, 24 h; how it was run: as §2
[20] = tested on: SARS coronavirus M protease; assay: Selectivity index, ratio of CC50 for HEK293T cells to IC50 for SARS coronavirus M protease; type: toxicity; settings: human, read-out: Ratio CC50/IC50
How it was run: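 Medium discarded, DMSO added, OD570 read; CC50 is the concentration cutting viability by 50%. IC50 from the 37 °C Mpro FRET assay (ex 320/em 405 nm) via V0/V = 1+[I]/IC50.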

Mythimna separata [21] = assay: Insecticidal activity against Mythimna separata assessed as larval mortality at 10 mg/l by leaf-dip method; type: functional

`COc1nc(OC)nc(Sc2ccc(Br)cc2C#N)n1` showed a CC50 at 48 h [1] of 53.5 µM, an inhibition at 50 µg/mL (Sclerotinia sclerotiorum) of 19.4% and an MIC (Candida albicans [2]) greater than 100 µg/mL. The MIC (Candida albicans [3]) was greater than 100 µg/mL, the “inhibition (INH)” value [4] was 14% and the inhibition at 50 µg/mL (Fusarium fujikuroi) was 30.3%. For the same compound, the inhibition at 500 µg/mL (Tobacco mosaic virus [5]) was 0%, the mortality at 600 µg/mL (Mythimna separata [6]) was 20% and the MIC (Candida albicans [7]) was greater than 100 µg/mL. For the same compound, the MIC (Candida albicans [8]) was greater than 100 µg/mL, the inhibition (Tobacco mosaic virus [9]) was “inactive” and the inhibition at 50 µg/mL (Colletotrichum) was 21.4%. It also gave an inhibition (Arabidopsis thaliana [10]) of 57.3%, an inhibition (Candida albicans [11]) of 81.1% and an inhibition at 50 µg/mL (Ceratobasidium cereale) of 66.7%. The IC50 [12] was 4.54 µM, the “inhibition (INH)” value [13] was 0% and the MIC (Candida albicans [14]) was greater than 100 µg/mL. It also gave an inhibition at 50 µg/mL (Phytophthora capsici) of 8.3%, an inhibition (Candida albicans [15]) of 37.4% and an inhibition [16] of 100%. For the same compound, the inhibition at 50 µg/mL [17] was 70.3%, the inhibition (Arabidopsis thaliana [18]) was 85.5% and the MIC (Candida albicans [19]) was greater than 100 µg/mL.
For `COc1nc(OC)nc(Sc2cccc(I)c2C#N)n1`, the CC50 at 48 h [1] was 30.5 µM, the inhibition at 50 µg/mL (Sclerotinia sclerotiorum) was 11.1% and the MIC (Candida albicans [2]) was greater than 100 µg/mL. For the same compound, the MIC (Candida albicans [3]) was greater than 100 µg/mL, the “inhibition (INH)” value [4] was 51.6% and the inhibition at 50 µg/mL (Fusarium fujikuroi) was 30.3%. It also gave an inhibition at 500 µg/mL (Tobacco mosaic virus [5]) of 22.8%, a mortality at 600 µg/mL (Mythimna separata [6]) of 45% and an MIC (Candida albicans [7]) greater than 100 µg/mL. For the same compound, the MIC (Candida albicans [8]) was greater than 100 µg/mL, the inhibition (Tobacco mosaic virus [9]) was “inactive” and the inhibition at 50 µg/mL (Colletotrichum) was 33.3%. For the same compound, the inhibition (Arabidopsis thaliana [10]) was 51.6%, the inhibition (Candida albicans [11]) was 69.3% and the inhibition at 50 µg/mL (Ceratobasidium cereale) was 52.4%. The IC50 [12] was 3.3 µM, the “inhibition (INH)” value [13] was 0% and the MIC (Candida albicans [14]) was greater than 100 µg/mL. The inhibition at 50 µg/mL (Phytophthora capsici) was 8.3%, the inhibition (Candida albicans [15]) was 45.4% and the inhibition [16] was 100%. For the same compound, the inhibition at 50 µg/mL [17] was 29.7%, the inhibition (Arabidopsis thaliana [18]) was 66.7% and the MIC (Candida albicans [19]) was greater than 100 µg/mL.
In the case of `COc1nc(OC)nc(Sc2ccc(F)cc2C#N)n1`, the CC50 at 48 h [1] is reported as greater than 200 µM, the inhibition at 50 µg/mL (Sclerotinia sclerotiorum) is reported as 33.3% and the MIC (Candida albicans [2]) is reported as 100 µg/mL (≈ 342 µM). For the same compound, the MIC (Candida albicans [3]) was 100 µg/mL (≈ 342 µM), the “inhibition (INH)” value [4] was 60.3% and the inhibition at 50 µg/mL (Fusarium fujikuroi) was 33.3%. It also gave an inhibition at 500 µg/mL (Tobacco mosaic virus [5]) of 26.4%, a mortality at 600 µg/mL (Mythimna separata [6]) of 20% and an MIC (Candida albicans [7]) of 25 µg/mL (≈ 85.5 µM). The MIC (Candida albicans [8]) was 100 µg/mL (≈ 342 µM), the inhibition (Tobacco mosaic virus [9]) was “inactive” and the selectivity ratio [20] was 44.5. The inhibition at 50 µg/mL (Colletotrichum) was 40.5%, the inhibition (Arabidopsis thaliana [10]) was 59.2% and the inhibition (Candida albicans [11]) was 85.1%. For the same compound, the inhibition at 50 µg/mL (Ceratobasidium cereale) was 57.1%, the IC50 [12] was 4.47 µM and the “inhibition (INH)” value [13] was 4.6%. It also gave an MIC (Candida albicans [14]) of 50 µg/mL (≈ 171 µM), an inhibition at 50 µg/mL (Phytophthora capsici) of 25% and an inhibition (Candida albicans [15]) of 36.4%. It also gave an inhibition [16] of 100%, an inhibition at 50 µg/mL [17] of 75% and an inhibition (Arabidopsis thaliana [18]) of 71.2%. For the same compound, the MIC (Candida albicans [19]) was 50 µg/mL (≈ 171 µM).
In the case of `CNC(=O)c1cc(Cl)cc(C)c1NC(=O)c1cc(Br)nn1-c1ncccc1Cl` [CHLORANTRANILIPROLE], the mortality at 10 µg/mL (Mythimna separata [21]) is reported as 100%.
